TCR CD3 inh = human TCR-CD3 binding inhibition. TAMRA-labeled TCR probe fluorescence, biochemical. inhibition, % at 9.4 µM. hit rate 0.37% among 360,000. AID 651800; in the data active = inhibition above about 19%;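 also: recombinant mutant TCR 2C K166C tagged with TAMRA read by polarization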
DDE Tn7 FP inh = disrupts Tn7 cyclic peptide binding to fibrin D-Dimer-E complex | P02675 | FP displacement of FITC-Tn7 peptide from fibrin DD(E); 0% = median of compound wells per plate | inhibition, % at 8.3 µM | hit rate 0.13% among 370,000 | AID 720508;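 active = inhibition above the mean of compounds falling within the control limits plus 3 SD of them, cut at about 14% in these data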
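System: human fibrin DD(E); quantity: Fibrin-DD(E) at 2 µM final; also added: fluorescent Tn7 probe at 0.1 µM; compound dosing: single nominal test concentration of 8.3 µM per compound; schedule: 10 min preincubation, 3 h with tracer, room temperature; detection: fluorescence polarization of the labelled Tn7 tracer; repeats: one replicate per compound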
DDE Tn6 FP inh = DD(E)-Tn6 binding inhibition, primary FP screen; P02675; Fibrin DD(E) TRITC-Tn6 fluorescence polarization displacement; inhibition, % at 8.3 µM; hit rate 0.21% among 370,000;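 active = inhibition above a per-campaign cutoff: mean of compounds within control limits plus 3 SD, cut at about 15% in these data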
ABHD4 inh = inhibits mouse alpha/beta hydrolase domain 4. AID 720543. purified mABHD4, FP-Rh probe fluorescence polarization. inhibition, % at 8.92 µM. Q8VD66. hit rate 0.54% among 370,000;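 active = inhibition exceeding the mean over every tested compound plus 3 SD, cut at about 30% in these data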
Target sequence (Q8VD66 whole entry, looked up, the tested form may be a part): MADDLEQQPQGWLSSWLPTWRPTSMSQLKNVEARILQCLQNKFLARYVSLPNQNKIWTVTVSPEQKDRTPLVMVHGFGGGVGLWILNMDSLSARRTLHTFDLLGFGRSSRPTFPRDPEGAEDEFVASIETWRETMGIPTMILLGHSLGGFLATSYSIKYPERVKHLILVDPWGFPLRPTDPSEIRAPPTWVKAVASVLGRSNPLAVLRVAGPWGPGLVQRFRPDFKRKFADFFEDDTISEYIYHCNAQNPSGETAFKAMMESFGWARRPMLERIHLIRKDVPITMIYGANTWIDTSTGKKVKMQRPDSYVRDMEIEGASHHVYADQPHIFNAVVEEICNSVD
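Material: mouse ABHD4 enzyme, wild type; Benchmarks: S159A mutant high control, sample median low control; Buffer or medium: HEPES pH 7.0, NaCl, Pluronic buffer; Signal: fluorescence polarization; Read-out: percent inhibition of probe binding, normalized to plate controls; Timing: pre-incubation 45 min, probe exposure 60 min, at 25 °C; Dosing: 8.92 µM, single dose.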
HTRA1 inh = inhibitors of human serine peptidase HTRA1; inhibition, % at 5.96 µM; Q92743; AID 504803; hit rate 0.5% among 340,000; recombinant HTRA1, FP-rhodamine activity-based probe, fluorescence polarization; in the data active = inhibition above about 36%
SIAE primary = blocks human sialic acid acetylesterase. hit rate 0.69% among 370,000. SIAE FP-Rh probe binding, fluorescence polarization. Q9HAT2. inhibition, % at 9.66 µM. AID 1053197;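 active = inhibition above a cutoff: mean of compounds within the control limits plus 3 SD of those, cut at about 17% in these data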
Tn7 DDE conf = confirmation of inhibitors of Tn7 binding to human fibrin DD(E). shares compounds with DDE Tn7 FP inh. FP displacement of TRITC-Tn7 peptide from DD(E); 0% set at plate's compound-well median. inhibition, % at 8.3 µM. hit rate 5% among 460;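 active = inhibition above the campaign cutoff, the mean of compounds within control limits plus 3 SD, cut at about 14% in these data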;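 also: displacers lower polarization since freed probe rises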
DDE Tn7 FP ctr = counter-screen hit for Tn7 peptide-fibrin DD(E) binding disruption; shares compounds with DDE Tn7 FP inh; AID 720633; inhibition, % at 8.3 µM; TRITC-Tn7 probe displacement, fluorescence polarization; hit rate 3% among 460;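 active = inhibition above the cutoff, the mean of compounds lying between the control bounds plus 3 SD of those compounds, cut at about 17% in these data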
A number is an active result; 0 = inactive; - = no result given. In the library only some 1.8% were active in any assay of this set; here they are far more common.

SMILES | TCR CD3 inh | DDE Tn7 FP inh | DDE Tn6 FP inh | ABHD4 inh | HTRA1 inh | SIAE primary | Tn7 DDE conf | DDE Tn7 FP ctr
N#Cc1cccc(NC(=O)OCCN2C(=O)CCC23CCC(c2ccc(Cl)cc2)CC3)c1 (configuration not stated) | - | 0 | 0 | 0 | - | 0 | - | -
O=C(CN1C(=O)C2CCCCN2C(=O)c2ccccc21)N1CCCC1 (configuration not stated) | - | 0 | 0 | 0 | - | 0 | - | -
N#CC(C#N)=C1C=C2C=C(N3CCOCC3)CCC2CC1 (configuration not stated) | 0 | 0 | 0 | 0 | 0 | 0 | - | -
COc1cc(NC(=O)CSc2nc(C)cc(=O)[nH]2)cc(OC)c1 | - | 0 | 0 | 0 | - | 0 | - | -
CCCCCC[C@@H](CC)CN(C(=O)Oc1ccccc1)c1ccccc1 | - | 15.0 | 0 | 0 | - | 0 | 0 | 0
O=C(Nc1nc2ncccn2c1-c1ccc(F)cc1)c1ccc(F)cc1 | - | 0 | 0 | 0 | - | 0 | - | -
COc1cccc(-c2nc(NCc3ccccc3)c3ccccc3n2)c1O | 0 | 0 | 0 | 0 | 0 | 0 | - | -
O=C(CN1C(=O)NC2(CCCCCCC2)C1=O)NCc1ccccc1Cl | 0 | 0 | 0 | 0 | 0 | 0 | - | -
C[C@H]1CN=C(N(C)C)N1CCCCc1ccccc1 | 0 | 15.7 | 0 | 0 | 0 | 0 | 0 | 0
O=C(c1cccc(NC2=NC3CS(=O)(=O)CC3S2)c1)N1CCN(c2cccc(Cl)c2)CC1 (configuration not stated) | 0 | 16.9 | 0 | 0 | 0 | 0 | 0 | 0
COc1ccc(Cn2nnnc2C(c2ccc3ncccc3c2)N2CCN(C3CCCCC3)CC2)cc1 (configuration not stated) | 0 | 14.3 | 0 | 0 | 0 | 0 | 0 | 0
COC(=O)C1CN(C2CCCC2)CCS(=O)(=O)N1Cc1cn(Cc2ccc(Cl)cc2)nn1 (configuration not stated) | - | 0 | 0 | 0 | - | 0 | - | -
O=c1oc2cc(O)ccc2cc1-c1nc2ccccc2o1 | 0 | 38 | 0 | 0 | - | 0 | 14 | 0
CC(=O)N1CCc2cc(S(=O)(=O)NC3CCN(C(=O)OCc4ccccc4)CC3)ccc21 | - | 0 | 0 | 0 | - | 0 | - | -
COc1ccccc1-c1cccc2c3c([nH]c12)[C@@H]1C[C@H]2[C@@H](CN1CC3)[C@H](C)ON2C | - | 0 | 0 | 0 | - | 0 | - | -
Cc1nn(C)c(C)c1CCC(=O)O | 0 | 14.3 | 0 | 0 | 0 | 0 | 0 | 0
CC(C)c1ccccc1NC(=O)CSc1n[nH]c(=O)n1C1CC1 | 0 | 14.5 | 0 | 0 | 0 | 0 | 0 | 0
CCOC(=O)NC(=O)C(/C=N/c1sccc1C(=O)OC)=C(\C)O | 0 | 29.1 | 0 | 0 | - | 0 | 0 | 0
CC(C)CCOc1ccc(C(=O)NCC(c2cccs2)N2CCOCC2)cc1 (configuration not stated) | 0 | 15 | 0 | 0 | 0 | 0 | 0 | 0
COc1cccc(N2CCN(S(=O)(=O)c3cc4c(cc3C)N(C)CCO4)CC2)c1 | 0 | 0 | 0 | 0 | 0 | 0 | - | -
C=C[C@@H]1c2cc(C)ccc2N(S(=O)(=O)c2ccc(C)cc2)[C@H](c2ccccc2)C1(C#N)C#N | 0 | 14.0 | 0 | 0 | 0 | 0 | 0 | 0
CCN(CC)c1ccc(C2Nc3cccc4cccc(c34)N2)c(O)c1 | 0 | 0 | 0 | 0 | 0 | 0 | - | -
C=CCN1C(=O)C(Cc2ccccc2)S/C1=N/N=C/c1cccs1 (configuration not stated) | 0 | 14 | 0 | 0 | 0 | 0 | 0 | 0
CC(=O)n1c2ccccc2c2ccccc21 | 0 | 13.9 | 0 | 0 | 0 | 0 | 0 | 0
COc1ccc(/C=C(\C#N)C(=O)Nc2cccc3ncccc23)cc1OC | 0 | 0 | 0 | 0 | 0 | 0 | - | -
SMILES | TCR CD3 inh | DDE Tn7 FP inh | DDE Tn6 FP inh | ABHD4 inh | HTRA1 inh | SIAE primary | Tn7 DDE conf | DDE Tn7 FP ctr
C[C@H]1CN[C@@H](CCO)/C1=C\c1ccccc1 | 0 | 13.9 | 0 | 0 | 0 | 0 | 0 | 0
CCNS(=O)(=O)c1ccc(CCC(=O)Nc2ccc3c(c2)OCCO3)cc1 | 0 | 15.3 | 0 | 0 | 0 | 0 | 0 | 0
C=CCNC(=O)CN(CCc1ccccc1)S(=O)(=O)c1ccccc1 | 0 | 15.8 | 0 | 0 | 0 | 0 | 0 | 0
COc1ccccc1NC(=S)NCCc1c[nH]c2ccccc12 | 0 | 0 | 0 | 0 | 0 | 0 | - | -
CCC1=Nc2cc(C(=O)O)ccc2Sc2ccc(Cl)cc21 | 0 | 14.7 | 0 | 0 | 0 | 0 | 0 | 0
Oc1ccc2nnc3c(Br)cnn3c2c1 | 0 | 17.1 | 0 | 0 | 0 | 0 | 0 | 0
CN1CCC(NC(=O)CCc2ccccc2)CC1 | 0 | 13.9 | 0 | 0 | 0 | 0 | 0 | 0
O=S1(=O)c2ccc(N3CCSCC3)cc2Oc2ccccc2CN1Cc1cn(Cc2ccc(Cl)cc2)nn1 | - | 0 | 0 | 0 | - | 0 | - | -
O=C(CSc1nc2ccccc2c(=O)[nH]1)c1ccc(O)cc1O | 0 | 0 | 0 | 0 | 0 | 0 | - | -
COCCNC(=O)c1onc(CSc2ccccc2F)c1C(=O)O | 0 | 0 | 0 | 0 | 0 | 0 | - | -
O=C(Cn1c(Cc2ccccc2)nc2ccccc21)NCc1ccc2c(c1)OCO2 | 0 | 14.5 | 0 | 0 | 0 | 0 | 0 | 0
COCCn1c(COc2cccc(OC)c2)nnc1SCC(=O)NC1CCCCC1 | 0 | 18.6 | 0 | 0 | 0 | 0 | 0 | 0
CCCCCN1CCCCC(NC(=O)c2ccc3ccccc3c2)C1=O (configuration not stated) | - | 0 | 0 | 0 | - | 0 | - | -
Cc1cc(C(F)F)n2ncc(C(=O)NCc3ccccc3C(F)(F)F)c2n1 | 0 | 14 | 0 | 0 | 0 | 0 | 0 | 0
CCC1(c2ccccc2)NC(=O)N(CC(=O)Nc2ccc(OC)nc2)C1=O (configuration not stated) | 0 | 22.1 | 0 | 0 | 0 | 0 | 0 | 0
C[C@H]1[C@@H](NC(=O)C(c2ccccc2)c2ccccc2)CC[C@@]23CCCN2C(=O)CCC[C@@H]13 | - | 0 | 0 | 0 | - | 0 | - | -
S=C(Nc1cc(Cl)cc(Cl)c1)NC(c1ccccc1)c1ccccc1 | - | 0 | 0 | 0 | - | 0 | - | -
CCCC[C@@H]1C(=O)N2N=Cc3cc4ccccc4cc3[C@H]2N2N=Cc3cc4ccccc4cc3[C@@H]12 | - | 0 | 0 | 0 | - | 0 | - | -
CCOCCCNC(=S)N1CCC(C(=O)c2ccc(C)cc2)CC1 | 0 | 14 | 0 | 0 | 0 | 0 | 0 | 0
CN(C)S(=O)(=O)N1CCC(Oc2ccc(C(=O)NCc3cnn(C)c3)cc2)CC1 | 0 | 14 | 0 | 0 | 0 | 0 | 0 | 0
COc1ccc(N=Nc2nc3cc(Br)c(Br)cc3n2C)c(OC)c1 | 0 | 28 | 0 | 0 | 0 | 0 | 0 | 0

Compound activity from PubChem.
